# In ChEMBL document CHEMBL4689842, “EUbOPEN Chemogenomics Library wave 1” (2021):
# Where “and” joins values, the source holds several entries; their conditions need not be identical. Equal entries are not always repeated.
# Test system: Fibroblast
# Assay: Multiplex assay against human fibroblast
# Format: toxicity, cell-based
# In short: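 At seeding, live cells were stained with Hoechst33342, BioTracker Green Microtubule Cytoskeleton Dye, MitoTracker Red and Annexin V Alexa Fluor 680. After compound addition they were imaged on a CQ1 microscope at 37°C and 5% CO2, and CellPathfinder machine-learning gating sorted them into Hoechst high-intensity objects or normal cells, with normal cells further split into healthy, pyknosed or fragmented nuclei and pyknosed cells into mitotic or apoptotic. Tubulin, mitochondrial-mass and membrane-permeability phenotypes are given as per cents of cells with healthy nuclei.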
# [1] = 12 h, 1 µM, compound concentration 1 uM, replicate 1
# [2] = 12 h, 1 µM, compound concentration 1 uM, replicate 2
# [3] = 12 h, 10 µM, compound concentration 10 uM, replicate 1
# [4] = 12 h, 10 µM, compound concentration 10 uM, replicate 2
# [5] = 24 h, 1 µM, compound concentration 1 uM, replicate 1
# [6] = 24 h, 1 µM, compound concentration 1 uM, replicate 2
# [7] = 24 h, 10 µM, compound concentration 10 uM, replicate 1
# [8] = 24 h, 10 µM, compound concentration 10 uM, replicate 2
smiles,measurement,setting,value
CC(=O)O[C@H]1C(=O)[C@@]2(C)[C@H]([C@H](OC(=O)c3ccccc3)[C@]3(O)C[C@H](OC(=O)[C@H](O)[C@@H](NC(=O)c4ccccc4)c4ccccc4)C(C)=C1C3(C)C)[C@]1(OC(C)=O)CO[C@@H]1C[C@@H]2O [PACLITAXEL],Population Apoptotic (%),[1],55% and 76%
same,Population Fragmented Nuclei (%),[1],25% and 15%
same,Population Healthy Nuclei (%),[1],66% and 75%
same,Population Hoechst High Intensity Objects (%),[1],11% and 8%
same,Population Membrane Permeable-Phenotype (%),[1],5%
same,Population Mitochondria Different-Phenotype (%),[1],3% and 2%
same,Population Mitotic Cells (%),[1],45% and 23%
same,Population Normal (%),[1],88% and 91%
same,Population Pyknosed Nuclei (%),[1],8% and 9%
same,Population Tubulin-Different-Phenotype (%),[1],0%
same,Total Cell Count,[1],281 and 246
same,Population Fragmented Nuclei (%),[2],46% and 34%
same,Population Healthy Nuclei (%),[2],35% and 59%
same,Population Hoechst High Intensity Objects (%),[2],32% and 39%
same,Population Mitochondria Different-Phenotype (%),[2],10% and 15%
same,Population Mitotic Cells (%),[2],40% and 100%
same,Population Normal (%),[2],67% and 60%
same,Population Pyknosed Nuclei (%),[2],18% and 6%
same,Population Tubulin-Different-Phenotype (%),[2],10% and 26%
same,Total Cell Count,[2],80 and 73
same,Population Apoptotic (%),[3],81% [middle of 4 runs]
same,Population Fragmented Nuclei (%),[3],23% and 24%
same,Population Healthy Nuclei (%),[3],61% [middle of 4 runs]
same,Population Hoechst High Intensity Objects (%),[3],12% [middle of 4 runs]
same,Population Membrane Permeable-Phenotype (%),[3],5% and 3%
same,Population Mitochondria Different-Phenotype (%),[3],5% and 4% and 2%
same,Population Mitotic Cells (%),[3],26% [middle of 4 runs]
same,Population Normal (%),[3],88% and 90% and 79% and 87%
same,Population Pyknosed Nuclei (%),[3],14% and 21% and 11%
same,Total Cell Count,[3],304 [middle of 4 runs]
same,Population Fragmented Nuclei (%),[4],58% [middle of 4 runs]
same,Population Healthy Nuclei (%),[4],42% [middle of 4 runs]
same,Population Hoechst High Intensity Objects (%),[4],37% [middle of 4 runs]
same,Population Normal (%),[4],68% and 62% and 51% and 72%
same,Population Pyknosed Nuclei (%),[4],7% and 6% and 8%
same,Population Tubulin-Different-Phenotype (%),[4],9% [middle of 4 runs]
same,Total Cell Count,[4],93 and 80 and 115
same,Population Apoptotic (%),[5],48% and 38%
same,Population Fragmented Nuclei (%),[5],18% and 13%
same,Population Healthy Nuclei (%),[5],70% and 74%
same,Population Hoechst High Intensity Objects (%),[5],14% and 13%
same,Population Membrane Permeable-Phenotype (%),[5],5% and 4%
same,Population Mitotic Cells (%),[5],52% and 61%
same,Population Normal (%),[5],85% and 86%
same,Population Pyknosed Nuclei (%),[5],11%
same,Total Cell Count,[5],264 and 252
same,Population Fragmented Nuclei (%),[6],54% and 48%
same,Population Healthy Nuclei (%),[6],28% and 48%
same,Population Hoechst High Intensity Objects (%),[6],33% and 29%
same,Population Membrane Permeable-Phenotype (%),[6],13% and 11%
same,Population Mitochondria Different-Phenotype (%),[6],0% and 7%
same,Population Mitotic Cells (%),[6],44% and 100%
same,Population Normal (%),[6],66% and 70%
same,Total Cell Count,[6],80 and 77
same,Population Apoptotic (%),[7],71% [middle of 4 runs]
same,Population Fragmented Nuclei (%),[7],26% [middle of 4 runs]
same,Population Healthy Nuclei (%),[7],64% [middle of 4 runs]
same,Population Hoechst High Intensity Objects (%),[7],15% [middle of 4 runs]
same,Population Mitochondria Different-Phenotype (%),[7],2% and 0%
same,Population Normal (%),[7],85% and 87% and 84% and 75%
same,Population Pyknosed Nuclei (%),[7],16% and 15%
same,Total Cell Count,[7],291 and 285 and 333
same,Population Apoptotic (%),[8],44% [middle of 4 runs]
same,Population Fragmented Nuclei (%),[8],62% [middle of 4 runs]
same,Population Healthy Nuclei (%),[8],40% and 28% and 26%
same,Population Hoechst High Intensity Objects (%),[8],35% [middle of 4 runs]
same,Population Membrane Permeable-Phenotype (%),[8],17% [middle of 4 runs]
same,Population Normal (%),[8],68% and 64% and 53% and 72%
same,Population Pyknosed Nuclei (%),[8],11% [middle of 4 runs]
same,Total Cell Count,[8],93 [middle of 4 runs]
